System: A2780
Assay: Concentration required to inhibit 50% growth of A2780 human ovarian cancer cells.
Type: functional, cell-based
Procedure, shortened: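 A2780 cells kept at 37 °C, 5% CO2, seeded at 1 × 10^4 cells per well, grown 72 h, then exposed for 24 h to complexes freshly dissolved in deionized water and diluted in RPMI to final 0.1, 1, 10 and 100 µM, in duplicate. Drug medium removed, cells washed with PBS, regrown in fresh medium and counted on day 7 by Coulter counter.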

IC50 [µM]	Substance
6	CARBOPLATIN
0.5	CISPLATIN
6	[(nu6-C6H5C6H5)RuCl(N-ethylethylenediamine)]PF6
55	[(nu6-C6H5CO2CH3)RuCl(ethylenediamine)]PF6
17	[(nu6-C6H6)RuCl(ethylenediamine)]PF6
20	[(nu6-C6H6)RuI(ethylenediamine)]PF6
> 150	[(nu6-p-cymene)RuBr(CH3CN)2]PF6
> 150	[(nu6-p-cymene)RuCl2(isonicotinamide)]
9	[(nu6-p-cymene)RuCl(ethylenediamine)]PF6
8	[(nu6-p-cymene)RuI(ethylenediamine)]PF6
